Measured values taken from the M2OR odorant receptor database.

Tests used:
Details in all cases: stereoisomer not certain
OR8H1 (Homo sapiens) = OR8H1 (Homo sapiens) (UniProt Q8NGG4)
Summary of the method: (§1)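 Each receptor–molecule pair is labelled responsive or non-responsive (inactive) according to whether the original authors judged the measured signal statistically different from baseline. The data were taken from the main text and supplementary material of published papers and checked for typos and inconsistencies. Assay methods differed by source, with transient luciferase assays in mammalian cell lines being common.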

OR8H2 (Homo sapiens) = OR8H2 (Homo sapiens) (UniProt Q8N162)
Summary of the method: as §1

OR8H2 H120Y Y169C V284M = tested on: OR8H2 H120Y Y169C V284M
Summary of the method: as §1

OR8H3 (Homo sapiens) = OR8H3 (Homo sapiens) (UniProt Q8N146)
Summary of the method: as §1

OR8H3 = tested on: OR8H3
Summary of the method: as §1

OR8I2 (Homo sapiens) = OR8I2 (Homo sapiens) (UniProt Q8N0Y5)
Summary of the method: as §1

OR8J1 (Homo sapiens) = OR8J1 (Homo sapiens) (UniProt Q8NGP2)
Summary of the method: as §1

OR8J1 = tested on: OR8J1
Summary of the method: as §1

OR8J3 (Homo sapiens) = OR8J3 (Homo sapiens) (UniProt Q8NGG0)
Summary of the method: as §1

OR8J2 (Homo sapiens) = OR8J2 (Homo sapiens) (UniProt Q8NGG1)
Summary of the method: as §1

Measured: odorant receptor agonist call;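 also: active if original authors judged signal statistically different from baseline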

Sequence of OR8J1 (Homo sapiens) (Q8NGP2 whole entry): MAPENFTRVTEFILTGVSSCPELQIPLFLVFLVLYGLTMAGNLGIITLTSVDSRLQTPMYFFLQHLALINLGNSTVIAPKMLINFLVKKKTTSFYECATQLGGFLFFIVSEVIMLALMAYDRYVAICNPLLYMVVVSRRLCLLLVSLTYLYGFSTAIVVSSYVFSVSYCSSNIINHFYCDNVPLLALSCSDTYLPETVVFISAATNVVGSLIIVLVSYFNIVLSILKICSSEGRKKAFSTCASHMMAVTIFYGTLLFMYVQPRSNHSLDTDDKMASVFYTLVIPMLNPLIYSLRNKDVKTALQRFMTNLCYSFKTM
Sequence of OR8H2 (Homo sapiens) (Q8N162 whole entry): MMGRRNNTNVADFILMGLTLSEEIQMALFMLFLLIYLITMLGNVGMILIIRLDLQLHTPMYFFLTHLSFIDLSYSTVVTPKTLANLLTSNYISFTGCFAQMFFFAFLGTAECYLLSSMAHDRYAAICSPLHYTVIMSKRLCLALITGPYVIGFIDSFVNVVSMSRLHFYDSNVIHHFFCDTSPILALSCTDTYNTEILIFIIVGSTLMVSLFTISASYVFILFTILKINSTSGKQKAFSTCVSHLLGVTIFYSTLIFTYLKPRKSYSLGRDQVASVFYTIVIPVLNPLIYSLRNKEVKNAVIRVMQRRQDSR
Sequence of OR8I2 (Homo sapiens) (Q8N0Y5 whole entry): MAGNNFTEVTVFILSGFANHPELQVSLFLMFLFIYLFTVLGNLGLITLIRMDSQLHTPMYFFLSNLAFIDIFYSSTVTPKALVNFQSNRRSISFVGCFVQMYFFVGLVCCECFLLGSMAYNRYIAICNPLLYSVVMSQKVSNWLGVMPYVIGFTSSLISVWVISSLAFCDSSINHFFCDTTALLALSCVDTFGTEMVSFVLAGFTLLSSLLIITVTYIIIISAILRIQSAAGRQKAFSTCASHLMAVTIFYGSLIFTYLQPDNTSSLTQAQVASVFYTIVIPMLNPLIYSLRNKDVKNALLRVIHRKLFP
Sequence of OR8H3 (Homo sapiens) (Q8N146 whole entry): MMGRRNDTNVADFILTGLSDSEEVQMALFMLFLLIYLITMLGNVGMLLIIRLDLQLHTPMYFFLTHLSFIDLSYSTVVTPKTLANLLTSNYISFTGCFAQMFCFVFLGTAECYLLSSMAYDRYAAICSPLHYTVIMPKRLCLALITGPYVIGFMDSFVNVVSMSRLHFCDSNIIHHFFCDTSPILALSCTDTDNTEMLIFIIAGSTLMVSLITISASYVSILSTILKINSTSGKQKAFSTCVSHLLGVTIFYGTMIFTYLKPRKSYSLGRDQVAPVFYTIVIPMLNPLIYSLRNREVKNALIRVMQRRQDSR
Sequence of OR8H1 (Homo sapiens) (Q8NGG4 whole entry): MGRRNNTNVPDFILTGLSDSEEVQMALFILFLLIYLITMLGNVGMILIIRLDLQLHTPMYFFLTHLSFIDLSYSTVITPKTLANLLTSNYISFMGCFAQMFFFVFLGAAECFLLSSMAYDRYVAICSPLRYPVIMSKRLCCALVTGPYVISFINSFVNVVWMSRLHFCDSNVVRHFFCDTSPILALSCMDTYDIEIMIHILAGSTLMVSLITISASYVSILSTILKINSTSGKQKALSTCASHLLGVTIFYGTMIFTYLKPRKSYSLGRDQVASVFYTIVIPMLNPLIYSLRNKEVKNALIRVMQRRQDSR
Sequence of OR8J3 (Homo sapiens) (Q8NGG0 whole entry): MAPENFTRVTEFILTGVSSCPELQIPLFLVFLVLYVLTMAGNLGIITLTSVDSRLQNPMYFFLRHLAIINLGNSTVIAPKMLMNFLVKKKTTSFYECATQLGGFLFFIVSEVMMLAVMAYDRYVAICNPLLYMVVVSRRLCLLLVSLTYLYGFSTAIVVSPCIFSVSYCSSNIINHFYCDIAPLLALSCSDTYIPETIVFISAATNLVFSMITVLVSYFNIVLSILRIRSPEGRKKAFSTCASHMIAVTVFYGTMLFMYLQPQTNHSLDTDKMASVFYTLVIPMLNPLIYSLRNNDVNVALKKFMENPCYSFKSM
Sequence of OR8J1 (as listed by the source): as the sequence (Q8NGP2 whole entry) above, with Y120C counted along it
Sequence of OR8H3 (as listed by the source): as the sequence (Q8N146 whole entry) above, with P137S counted along it
Sequence of OR8J2 (Homo sapiens) (Q8NGG1 whole entry): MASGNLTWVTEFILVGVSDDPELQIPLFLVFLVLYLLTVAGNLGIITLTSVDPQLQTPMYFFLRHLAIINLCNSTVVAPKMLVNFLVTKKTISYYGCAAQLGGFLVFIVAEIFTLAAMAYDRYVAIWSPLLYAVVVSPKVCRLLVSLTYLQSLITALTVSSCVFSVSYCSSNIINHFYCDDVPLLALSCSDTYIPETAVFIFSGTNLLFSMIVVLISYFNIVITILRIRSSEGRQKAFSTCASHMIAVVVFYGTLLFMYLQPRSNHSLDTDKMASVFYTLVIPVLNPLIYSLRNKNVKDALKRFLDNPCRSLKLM

C=CCOC(=O)Cc1ccccc1
inactive: OR8H1 (Homo sapiens) | OR8H2 (Homo sapiens) | OR8H2 H120Y Y169C V284M | OR8H3 (Homo sapiens) | OR8H3 | OR8I2 (Homo sapiens) | OR8J1 (Homo sapiens) | OR8J1 | OR8J3 (Homo sapiens)

Cc1c([N+](=O)[O-])c(C)c([N+](=O)[O-])c(C(C)(C)C)c1[N+](=O)[O-]
inactive: OR8H1 (Homo sapiens) | OR8H2 (Homo sapiens) | OR8H3 (Homo sapiens) | OR8I2 (Homo sapiens) | OR8J1 (Homo sapiens) | OR8J2 (Homo sapiens) | OR8J3 (Homo sapiens)
